# Source: PubChem BioAssay
# ATG4B inh: blocks human ATG4B protease cleavage of LC3 substrate; Q9Y4P1; ATG4B cleavage of LC3-PLA2, NBD-HPC fluorescence, 1 h; inhibition, % at 8.33 µM; actives 0.51% (n = 340,000); AID 504462; in the data active = inhibition above about 40%
# Target sequence (Q9Y4P1 whole entry, looked up): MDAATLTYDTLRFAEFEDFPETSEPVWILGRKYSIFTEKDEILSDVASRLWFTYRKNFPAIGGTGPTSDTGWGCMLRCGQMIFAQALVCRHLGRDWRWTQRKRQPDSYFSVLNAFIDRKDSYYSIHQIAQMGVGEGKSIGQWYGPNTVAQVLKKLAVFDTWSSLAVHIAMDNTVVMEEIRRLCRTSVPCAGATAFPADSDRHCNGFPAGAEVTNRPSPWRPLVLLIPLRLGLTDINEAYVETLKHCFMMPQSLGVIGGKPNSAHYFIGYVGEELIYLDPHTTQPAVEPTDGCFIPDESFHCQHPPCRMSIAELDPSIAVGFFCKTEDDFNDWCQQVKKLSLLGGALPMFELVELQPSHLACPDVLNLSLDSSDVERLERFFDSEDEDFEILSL
# Myeloid diff 2: promotes myeloid progenitor differentiation; AID 624256; ER-HoxA9 myeloid progenitors, lysozyme-GFP differentiation, flow cytometry; calls only at 10 µM; actives 1% (n = 360,000);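 active = normalized GFP-positive differentiation at or above the plate's own cutoff, the solvent-only control mean plus 3 SD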;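 also: cells exposed to compound for four days before flow analysis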
# ABCB6 inh MLPCN: human ABCB6 transporter inhibition | Q9NP58 | K562-ABCB6 porphyrin accumulation, flow cytometry, 1 h; stronger effect = lower value | fluorescence ratio to DMSO, % at 10 µM | actives 0.19% (n = 360,000) | AID 602162;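 active = fluorescence ratio to DMSO below 75%, the collection mean minus 3 SD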;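 also: signal is porphyrin accumulated inside mitochondria; 100% equals median channel fluorescence of DMSO control wells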
# Granule exo inh: lytic granule exocytosis inhibition | TALL-104 LAMP-1 surface exposure, flow cytometry; cells stimulated with thapsigargin and PMA | inhibition, % at 10 µM | actives 0.66% (n = 360,000) | AID 651702;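 active = inhibition above about 55%, limit read from the data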
# Arrestin-AP2 inh: human beta-arrestin and AP2 interaction inhibition | AID 504490 | actives 0.31% (n = 340,000) | FITC-arrestin peptide / GST-AP2 beads, flow cytometry; AP2 beta2 appendage carries R879A mutation | inhibition, % at 10 µM;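 active = inhibition above a set limit, near 3 SD of compounds lacking own fluorescence, cut at about 54% in these data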;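 also: plate controls were DMSO wells for no effect and 5 µM unlabelled arrestin peptide for full effect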
#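 System: GST-AP2 R879A glutathione beads; medium: PBS, Tween 20 0.05%, BSA 0.1%; reagent: fluorescein-tagged arrestin peptide at 50 nM final; schedule: pre-incubation 12 min, peptide binding 1 h, room temperature; detection: flow cytometry, FL1 (488/535 nm); read-out: inhibition as reduced fluorescein signal on beads, percent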
# NRP1-CendR mod: NRP-1/CendR interaction modulation | O14786 | AID 602438 | actives 0.85% (n = 360,000) | inhibition, % at 25 µM | FAM-RPARPAR peptide binding to NRP-1, fluorescence polarization;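 active = inhibition or corrected inhibition above about 18%, plus a signal ratio from 0.5 to 1.5, limit read from the data, passing the limit was not always enough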
# * = called active by the depositor; i = inactive; ? = inconclusive; · = no result given; + = active, no number. An excerpt weighted towards active compounds, which were near 3.3% of everything screened.
SMILES,ATG4B inh,Myeloid diff 2,ABCB6 inh MLPCN,Granule exo inh,Arrestin-AP2 inh,NRP1-CendR mod
CCOC(=O)C1CCCN(CCC(=O)Nc2ccccc2C)C1 (stereo unspecified),-7,i,92,-1,10,23*
CCOC(=O)C1=C(CSc2nc(-c3ccccc3)ccc2C#N)OC(N)=C(C#N)C1c1ccc(OC)cc1 (stereo unspecified),2,+,430,75*,4,-69
CCOc1ccccc1C1CC(=O)Nc2c1c(=O)n(C)c(=O)n2C (stereo unspecified),0,i,98,6,2,-10
CCC1(C)OC(=O)NN(c2ccc(C)cc2)C1(C)O (stereo unspecified),1,i,100,8,6,3
O=C(CN1C(=O)CCC1=O)Nc1cccc2c1C(=O)NC2=O,3,i,103,1,-13,4
O=C(CN1C(=O)c2ccccc2C1=O)Nc1cccc(Cl)c1,0,i,106,3,-2,-2
Cc1n[nH]c(C)c1N1C(=O)c2cccc3c(N4CCCCCC4)ccc(c23)C1=O,-19,+,188,1,-8,124
COc1cccc(-c2cc(NC=O)c3ncc(-c4ccc(OC)c(OC)c4)n3c2)c1,·,·,105,11,·,-13
CCCn1c(=O)c2[nH]cnc2n(-c2ccccc2C)c1=O,-6,i,94,3,-17,1
CN(C)c1ccc(Cl)cc1N,9,i,93,3,3,28*
CCOc1ccc(C(=O)Nc2sc3c(c2C(=O)OC)CC(C)(C)NC3(C)C)cc1,-6,?,96,21,1,-2
COC(=O)c1c(NC(=O)COC(=O)CCNS(=O)(=O)c2ccc(NC(C)=O)cc2)sc(C)c1C,-17,i,95,-3,3,-3
COc1cc(/C=C2\SC(=S)N(NC(=O)c3ccncc3)C2=O)ccc1O,3,i,192,16,-9,-167
CC1=Nc2ccccc2/C1=C/c1c(C)[nH]c2ccccc12,5,+,112,-7,23,-11
Cc1oc(=O)c(NC(=O)c2ccccc2)cc1C(N)=O,-3,i,103,-2,38,20
CCN1C[C@@H]2[C@@H]3C(=O)N(C)C(=O)[C@@H]3[C@](C)(C1=O)N2C(=O)c1ccc(F)cc1,3,i,100,2,3,-4
CNC(=S)Nc1ccc(N2CCCC2)c(S(=O)(=O)Nc2ccc(OC)cc2)c1,-14,i,106,20,-4,42*
Cc1cc(C)c(NC(=O)COC(=O)c2cccc3c2C(=O)c2ccccc2C3=O)c(C)c1,-4,i,99,-3,12,-5
COc1ccc2c(c1)OC[C@H]1[C@H]2N2C(=O)CN(CC3CCCO3)C(=O)[C@@]2(C)[C@H]1c1ccccc1 (stereo partly specified),-4,i,94,30,5,26*
CN(C)c1cccc2c(S(=O)(=O)NC(=O)[C@H]3O[C@@H](n4cnc5c(N)ncnc54)[C@H](O)[C@@H]3O)cccc12,·,i,97,-2,·,25*
Cc1ccccc1N=Cc1cccc(O)c1O,20,i,100,6,15,2
O=C(NCC1CCCO1)c1ccccc1S(=O)(=O)c1ccc([N+](=O)[O-])cc1 (stereo unspecified),-10,+,145,0,22,-3
O=[N+]([O-])c1ccc(S(=O)(=O)CC(CN2CCCCC2)N2CCCCC2)cc1 (stereo unspecified),1,i,103,64*,-2,0
CCCCCCCCN1[C@@H](CC(=O)O)c2ccc(C(F)(F)F)cc2S1(=O)=O,-11,i,92,-1,0,28*
S=C(Nc1cccc(Cl)c1)N(CCCN1CCCC1)Cc1cccn1Cc1ccc(Cl)cc1,-1,i,94,85*,-8,-4
SMILES,ATG4B inh,Myeloid diff 2,ABCB6 inh MLPCN,Granule exo inh,Arrestin-AP2 inh,NRP1-CendR mod
CC1(c2ccc(Cl)cc2)NC(=O)N(CC(=O)Nc2ccc3c(c2)OCO3)C1=O (stereo unspecified),·,i,98,-7,·,35*
N#C/C(=C\c1ccccc1C(=O)O)c1nc2ccccc2[nH]1,6,i,102,-1,-2,5
CC1(c2ccc3c(c2)OCCO3)NC(=O)N(CC(=O)Nc2ccccc2)C1=O (stereo unspecified),-2,i,100,1,5,17
CS(=O)(=O)N(CC(=O)N1CCN(c2cccc(Cl)c2)CC1)C1CCCCC1,-12,i,92,2,-5,19*
Cc1ccc(S(=O)(=O)N2CCN(CC(=O)N3CCOCC3)CC2)cc1,-9,i,102,-3,0,16
S=c1nc(Cc2ccccc2)[nH]c2ccccc12,7,+,111,-17,12,2
Cc1ccccc1Nc1nc(N)nc(COC(=O)c2ccco2)n1,4,i,102,3,9,-3
COCCn1c(SCC(=O)Nc2ccccc2OC)nc2ccccc2c1=O,-3,i,94,21,3,3
COc1ccc(NC(=O)CNC(=O)c2ccco2)cc1S(=O)(=O)Nc1cc(C)ccc1Br,0,i,99,-4,7,-9
CCc1ccccc1NC(=O)c1ccccc1N1C(=O)C2C3C=CC(C3)C2C1=O (stereo unspecified),-6,i,91,-1,-17,22*
CC(C)Cc1nnc(NC(=O)c2ccc3c(=O)n4c(nc3c2)CCC4)s1,-1,i,102,0,38,2
CCOC(=O)c1csc(NC(=O)c2ccc3c(c2)OCCO3)n1,1,i,92,3,2,29*
CCC(=O)OCC(=O)N=c1sccn1Cc1ccccc1Cl,3,i,94,0,-7,26*
COc1ccc(C2=CCCCCC2)c(OC)c1OC,-4,i,99,4,-2,10
COc1ccc(C(N)c2csc(Nc3nncc4ccccc34)n2)cc1 (stereo unspecified),·,+,88,15,·,-12
O=S(=O)(c1ccccc1)c1nc(-c2ccc(F)cc2)oc1N1CCOCC1,-8,i,89,-11,10,22*
CCCCn1nnnc1C(c1cc2ccccc2o1)N1CCN(c2c(C)cccc2C)CC1 (stereo unspecified),·,i,103,-4,·,26*
CCOC1=CC2=C(C(=O)C(Cl)=CC2=O)[C@@H]2CN(S(=O)(=O)c3ccc(C)cc3)[C@@H](c3ccccc3)[C@H]12,·,?,101,98*,·,-31
C=CCN(C(=O)CSc1nc2c(sc3ccccc32)c(=O)n1CCN(CC)CC)c1ccccc1,25,i,95,54,-18,25*
O=C(Cn1cccc1C(=O)c1ccccc1)NCCc1ccccc1,3,?,99,1,5,8
